Source: ChEMBL document CHEMBL1127078, “Fluorocyclopropyl quinolones. 1. Synthesis and structure-activity relationships of 1-(2-fluorocyclopropyl)-3-pyridonecarboxylic acid antibacterial agents” (J Med Chem, 1993)
Converted amounts (≈) assume the structure as drawn.

Experiments:
[1] = tested on: Escherichia coli; test: (§1) Dose required to inhibit DNA gyrase in Escherichia coli; format: functional; conditions: read-out: ID50 (the source's name)
[2] = Partition coefficient of the compound; format: ADME; conditions: CHCl3-0.1 M phosphate buffer (pH 7.4)
Summary of the method: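 Shake-flask distribution between CHCl3 and 0.1 M sodium phosphate buffer pH 7.4, each phase presaturated with the other. About 1–2 mg sample dissolved in the aqueous phase and its UV maximum absorbance recorded. Equal 10 mL volumes shaken 30 min at room temperature, then left 1 h to separate. Aqueous-layer UV maximum re-read. P' calculated as a ratio of the absorbance readings.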

[3] = tested on: Escherichia coli; test: Tested for minimum inhibitory concentration against Escherichia coli KL16; format: functional
Summary of the method: (§2)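 Twofold broth microdilution in Mueller-Hinton broth, inoculum approximately 10^6 cfu/mL. Plates incubated 18 h at 37 °C. MIC taken as the lowest concentration preventing visible bacterial growth.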

[4] = tested on: Staphylococcus epidermidis; test: Tested for minimum inhibitory concentration against Staphylococcus epidermidis 56556; format: functional; summary of the method: as §2
[5] = tested on: Streptococcus pyogenes; test: Tested for minimum inhibitory concentration against Streptococcus pyogenes G-36; format: functional; summary of the method: as §2
[6] = tested on: Proteus vulgaris; test: Tested for minimum inhibitory concentration against Proteus vulgaris 08601; format: functional; summary of the method: as §2
[7] = tested on: Enterococcus faecalis; test: Tested for minimum inhibitory concentration against Enterococcus faecalis ATCC 19433; format: functional; summary of the method: as §2
[8] = tested on: Enterobacter cloacae; test: (§3) Tested for minimum inhibitory concentration against Enterobacter cloacae 03400; format: functional; summary of the method: as §2
[9] = tested on: Pseudomonas aeruginosa; test: Tested for minimum inhibitory concentration against Pseudomonas aeruginosa 32121; format: functional; summary of the method: as §2
[10] = tested on: Staphylococcus aureus; test: Tested for minimum inhibitory concentration against Staphylococcus aureus Smith; format: functional; summary of the method: as §2
[11] = tested on: Escherichia coli; test: Tested for minimum inhibitory concentration against Escherichia coli NIHJ; format: functional; summary of the method: as §2
[12] = tested on: Staphylococcus aureus; test: Tested for minimum inhibitory concentration against Staphylococcus aureus 209P; format: functional; summary of the method: as §2
[13] = tested on: Klebsiella pneumoniae; test: Tested for minimum inhibitory concentration against Klebsiella pneumoniae; format: functional; summary of the method: as §2
[14] = tested on: Escherichia coli; test: Tested for minimum inhibitory concentration against Escherichia coli KL-16; format: functional; summary of the method: as §2
[15] = tested on: Enterobacter cloacae; test: as §3; format: functional; remark: listed apart in the source
[16] = biological target: DNA gyrase (Escherichia coli) (UniProt P0AES6+P0AES4); test: as §1; format: protein-complex assay
[17] = Proteus vulgaris, read-out: MIC
[18] = Pseudomonas aeruginosa, read-out: MIC
[19] = Escherichia coli, read-out: MIC

Row | MIC [13] | SMILES | MIC [4] [µg/mL] | MIC [5] [µg/mL] | MIC [6, 17] [µg/mL] | MIC [7] [µg/mL] | MIC [10] | MIC [12] [µg/mL] | MIC [9] | other results
1 |  | CN1CCN(c2cc3c(cc2F)c(=O)c(C(=O)O)cn3C2CC2)CC1 |  |  |  |  |  |  |  | IC50 [1]: 0.47 µg/mL (≈ 1.36 µM); P' [2]: 20; MIC [3]: 0.05 µg/mL (≈ 0.145 µM)
2 |  | O=C(O)c1cn(C2CC2F)c2cc(N3CCNCC3)c(F)cc2c1=O (stereo in doubt; 24) | 0.2 (≈ 0.573 µM) | 1.56 (≈ 4.47 µM) | ≤ 0.05 | 1.56 (≈ 4.47 µM) | 0.1 µg/mL (≈ 0.286 µM) | 0.1 (≈ 0.286 µM) |  | P' [2]: 0.16; MIC [8]: ≤ 0.05 µg/mL; MIC [9, 18]: ≤ 0.05 µg/mL; MIC [11, 19]: ≤ 0.05 µg/mL; MIC ([13]; Klebsiella pneumoniae, read-out: MIC): ≤ 0.05 µg/mL
3 | <=0.05 ug ml-1 | CN1CCN(c2cc3c(cc2F)c(=O)c(C(=O)O)cn3C2CC2F)CC1 (stereo in doubt; 26) [listing 1 of 2 here] | 0.1 (≈ 0.275 µM) | 1.56 (≈ 4.29 µM) | ≤ 0.05 | 0.78 (≈ 2.15 µM) | <=0.05 ug ml-1 | 0.1 (≈ 0.275 µM) |  | P' [2]: 7; MIC [14, 19]: 0.05 µg/mL (≈ 0.138 µM); MIC [15]: ≤ 0.05 µg/mL; MIC [9, 18]: 0.2 µg/mL (≈ 0.55 µM); MIC [11]: ≤ 0.05 µg/mL
4 |  | CN1CCN(c2cc3c(cc2F)c(=O)c(C(=O)O)cn3C2CC2F)CC1 (stereo in doubt; 26) [listing 2 of 2 here] |  |  |  |  |  |  |  | ID50 [16]: 0.31 µg/mL (≈ 0.853 µM)
5 | 0.2 µg/mL (≈ 0.55 µM) | CN1CCN(c2cc3c(cc2F)c(=O)c(C(=O)O)cn3C2CC2F)CC1 (stereo in doubt; 27) [listing 1 of 2 here] | 0.78 (≈ 2.15 µM) | 50 (≈ 138 µM) |  | 12.5 (≈ 34.4 µM) | 0.39 µg/mL (≈ 1.07 µM) | 0.78 (≈ 2.15 µM) | 0.39 µg/mL (≈ 1.07 µM) | MIC [6]: 0.1 µg/mL (≈ 0.275 µM); MIC [14]: 0.1 µg/mL (≈ 0.275 µM)
6 |  | CN1CCN(c2cc3c(cc2F)c(=O)c(C(=O)O)cn3C2CC2F)CC1 (stereo in doubt; 27) [listing 2 of 2 here] |  |  |  |  |  |  |  | ID50 [16]: 0.92 µg/mL (≈ 2.53 µM)
7 | <=0.05 ug ml-1 | CN1CCN(c2c(F)cc3c(=O)c(C(=O)O)cn(C4CC4F)c3c2F)CC1 (stereo in doubt; 30) | 0.2 (≈ 0.524 µM) | 3.13 (≈ 8.21 µM) |  | 0.78 (≈ 2.05 µM) | <=0.05 ug ml-1 | 0.1 (≈ 0.262 µM) | 0.1 µg/mL (≈ 0.262 µM) | 
8 | 0.2 µg/mL (≈ 0.524 µM) | CN1CCN(c2c(F)cc3c(=O)c(C(=O)O)cn(C4CC4F)c3c2F)CC1 (stereo in doubt; 31) | 3.13 (≈ 8.21 µM) | 100 (≈ 262 µM) | ≤ 0.05 | 25 (≈ 65.6 µM) | 1.56 µg/mL (≈ 4.09 µM) | 1.56 (≈ 4.09 µM) | 0.78 µg/mL (≈ 2.05 µM) | MIC [8]: ≤ 0.05 µg/mL; MIC [11, 19]: ≤ 0.05 µg/mL

Row | SMILES | MIC [13] | MIC [4] [µg/mL] | MIC [5] [µg/mL] | MIC [6, 17] [µg/mL] | MIC [7] [µg/mL] | MIC [10] | MIC [12] [µg/mL] | MIC [9] | other results
9 | O=C(O)c1cn(C2CC2F)c2cc(N3CCNCC3)c(F)cc2c1=O (stereo in doubt; 25) | 0.1 µg/mL (≈ 0.286 µM) | 0.78 (≈ 2.23 µM) | 50 (≈ 143 µM) |  | 12.5 (≈ 35.8 µM) | 0.39 µg/mL (≈ 1.12 µM) | 0.78 (≈ 2.23 µM) | 0.1 µg/mL (≈ 0.286 µM) | 
10 | O=C(O)c1cn(C2CC2F)c2c(F)c(N3CCNCC3)c(F)cc2c1=O (stereo in doubt; 28) | <=0.05 ug ml-1 | 0.2 (≈ 0.544 µM) | 0.78 (≈ 2.12 µM) |  | 1.56 (≈ 4.25 µM) | 0.1 µg/mL (≈ 0.272 µM) | 0.1 (≈ 0.272 µM) | <=0.05 ug ml-1 | MIC [11]: <=0.05 ug ml-1
11 | O=C(O)c1cn(C2CC2F)c2c(F)c(N3CCNCC3)c(F)cc2c1=O (stereo in doubt; 29) | 0.2 µg/mL (≈ 0.544 µM) | 3.13 (≈ 8.52 µM) | 50 (≈ 136 µM) | ≤ 0.05 | 25 (≈ 68.1 µM) | 0.78 µg/mL (≈ 2.12 µM) | 1.56 (≈ 4.25 µM) | 0.39 µg/mL (≈ 1.06 µM) | MIC [8]: ≤ 0.05 µg/mL; MIC [11, 19]: 0.1 µg/mL (≈ 0.272 µM)
